Reference: the RNAGym collection of RNA variant scans (doi:10.1038/s41586-018-0170-7)

B1: tRNA (parent)
chain: GUUCCGUUGGCGUAAUGGUAACGCGUCUCCCUCCUAAGGAGAAGACUGCGGGUUCGAGUCCCGUACGGAACG

Variants of: B1
Test: yeast fitness, log relative to wild type (ln ratio); higher = fitter; tRNA-Arg(CCU), competitive growth, 37 C, 1 M NaCl
In short: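 A combinatorial tRNA-Arg(CCU) variant library was carried on a HIS3 centromeric plasmid in BY4742 lacking the chromosomal gene, from two independent transformations. Pools grew 4 generations in SC-HIS at 30 °C, then ~6.5 generations (~26.5 h) in SC-HIS 1M NaCl at 37 °C, with three outputs per input. Variants were counted by 125 bp paired-end Illumina sequencing. Fitness is ln of each genotype's generations (OD-scaled log2 output/input frequency, inverse-variance weighted across replicates) over the wild-type's.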

Variant | yeast fitness (ln)
U2C A43C C46U C66U A69G C71U | -0.25
G6U A43C C46U C66A A69G A70G C71U | -0.167
G6U C66U A70U | -0.122
U2C G6U A43C C46U C66U A69G A70U C71U | -0.471
G1A U2G G6A C27U A43C C66U A69G A70U C71U | -0.489
U2C G6U C27U C46U C66A C71U | -0.0782
G1A U2C G6U C27U C46U A69G C71U | -0.166
G1A U2C C27U C66U A69G A70G | -0.313
G1A U2C C27U C46U C66U A70U | -0.0209
G1A U2C G6A C46U C66U A69G A70G | -0.0859
U2G G6U C66A A69G A70U | -0.000141
G1A U2G G6A C27U A43C C46U C66U A70G | -0.216
U2C C27U A43C C46U A69G | -0.0409
G1A G6U C27U A43C C66U A70U C71U | -0.391
U2G C46U A69G C71U | -0.0879
G1A U2C G6U C27U C46U C66A A70G | -0.0541
U2G G6U C46U A70U C71U | -0.461
G1A C27U C46U C66A C71U | -0.148
U2G A70G C71U | -0.268
C46U A69G | -0.00396
G1A U2G G6A C46U C66U A70G | -0.11

Variant | yeast fitness (ln)
C46U A69G A70U C71U | -0.138
G6U C46U A69G A70U C71U | -0.301
G1A U2C G6A C27U A43C C46U C66U A69G A70U C71U | -0.555
G1A G6A A43C C46U A70U C71U | -0.191
G1A U2G G6A C27U C46U C66U A70U | -0.28
U2C G6U C27U C46U A70U C71U | -0.171
G6A C27U A43C C66A A70G | -0.337
C46U C66U | -0.000909
U2G G6A A43C C46U A70U C71U | -0.118
U2G G6U C27U A43C A69G | -0.268
G6A C27U C46U C66A A70G | -0.218
U2C G6A C27U A43C C66U A69G C71U | -0.35
U2G C46U C66A A69G A70U | -0.0347
U2C G6A A43C C46U C66U C71U | -0.0554
U2C G6A A43C A70G | -0.231
U2G G6U C27U A43C C66U C71U | -0.381
U2G G6A A43C C46U C66A A69G C71U | -0.341
G1A U2G G6A A70U | -0.0829
U2G G6A A43C C46U C66A A70U | -0.0808
C27U C66U A69G A70G C71U | -0.262
U2G G6A C27U C46U A69G A70U C71U | -0.368

Variant | yeast fitness (ln)
U2G G6A C66A A69G A70U | -0.0595
C27U A43C C66A C71U | -0.275
G1A U2C G6U C66A A70U C71U | -0.16
A70U C71U | -0.0899
U2G G6A C27U A69G | -0.24
G1A U2G G6U C27U A43C C66U A69G A70G | -0.337
U2G G6A C46U | -0.0244
U2G G6U C66U A70G | -0.154
U2G G6U C27U C66U A69G A70G C71U | -0.273
G1A G6U A43C C46U C66A A70G C71U | -0.237
G1A A43C C46U A69G A70G C71U | -0.13
G1A U2G C27U A43C C46U A70G C71U | -0.223
U2C A43C A69G A70G C71U | -0.0143
C27U A43C A70G | -0.0631
G1A U2G C27U C46U C66U A70G C71U | -0.218
G1A G6U C27U A70G | -0.277
G1A U2C G6A A70U | -0.0459
U2C G6U C27U A43C C66U A69G A70G | -0.426
U2G G6A C27U A43C C66A A69G C71U | -0.379
G1A U2C C27U C66U A70U | -0.108
G1A G6U C66A A69G A70U | -0.0798

Variant | yeast fitness (ln)
U2G G6A C27U C46U C66A C71U | -0.213
U2G C66U A70G C71U | -0.121
G1A U2G C27U A43C C71U | -0.16
G1A U2C G6U C27U A43C A70G C71U | -0.22
G1A U2G C46U C66U A69G A70U | -0.128
G1A U2C G6A C27U A43C C46U C66U A69G A70G C71U | -0.0617
U2G G6A C27U A69G A70U C71U | -0.383
G1A U2C A43C C66U A70G C71U | -0.272
G6U C27U C46U A70U | -0.167
G1A G6A C46U A69G A70G C71U | -0.129
U2G G6U C46U A69G A70G | -0.109
U2G G6A C27U | -0.0425
U2G G6A C66U C71U | -0.134
G1A U2C G6U C27U A43C C46U A70G C71U | -0.198
G1A C27U A43C C66U A70G C71U | -0.32
G1A U2G C27U C46U C66A | -0.0584
U2C G6A C27U A43C A70U | -0.108
U2G G6A C66A A70G C71U | -0.17
G1A G6A C27U C66A C71U | -0.224
G1A C27U A43C C46U C66A | -0.103
G1A G6A C27U A43C C66A A69G A70G C71U | -0.299
